Source: ChEMBL document CHEMBL1157140, “Design and synthesis of trans 2-(furan-2-yl)vinyl heteroaromatic iodides with antitumour activity” (2008)

Tested on: MCF7
Assay: Cytotoxicity against human MCF7 cells after 3 days by MTT assay
Format: functional
Details: MCF7, 72 h
How it was run: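 MCF7 cells kept in medium with heat-inactivated foetal bovine serum, 2 mM L-alanyl-L-glutamine and penicillin–streptomycin at 37 °C, 5% CO₂. Seeded at 5 × 10³ cells/0.33 cm², then dosed after 24 h at final 0.01–100. Incubated 3 days, then MTT read at 570 nm. Each point averages 8 wells; untreated cells serve as control.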

How did the GI50 turn out when `COc1ccc(-c2ccc(/C=C/c3ccc4ccccc4[n+]3C)o2)cc1Cl` was run?
The GI50 was 191 nM.

`C[n+]1ccccc1/C=C/c1ccc(-c2ccc(Cl)cc2Cl)o1` was tested. Which GI50 did it give?
Its GI50 is 126 nM.

Which GI50 does the source give for `Cn1cc[n+](C)c1/C=C/c1ccc(-c2ccc(Br)cc2)o1` here?
The GI50 was 617 nM.

With `C[n+]1c(/C=C/c2ccc(-c3ccc(Cl)cc3[N+](=O)[O-])o2)ccc2ccccc21` as the compound, how does the GI50 read?
The GI50 was 1740 nM.

For `C[n+]1c(/C=C/c2ccc(Br)o2)ccc2ccccc21`, which GI50 is on record?
Its GI50 is 3160 nM.

`Cn1cc[n+](C)c1/C=C/c1ccc(-c2ccc(Cl)cc2)o1` was tested. Which GI50 did it give?
Its GI50 is 631 nM.

`C[n+]1ccccc1/C=C/c1ccc(-c2cccc(Cl)c2)o1` was tested. Which GI50 did it give?
The GI50 was 135 nM.

For `Cn1cc[n+](C)c1/C=C/c1ccc(Br)o1`, which GI50 is on record?
Its GI50 is 39800 nM.

How did the GI50 turn out when `C[n+]1ccccc1/C=C/c1ccc(-c2ccccc2Cl)o1` was run?
Its GI50 is 2240 nM.

Which GI50 does the source give for `C(=C\c1ccco1)/c1cccc(/C=C/c2ccco2)n1` here?
The GI50 was 2510 nM.

Which GI50 does the source give for `Cn1cc[n+](C)c1/C=C/c1ccc(-c2cccc(Cl)c2)o1` here?
Its GI50 is 1740 nM.

How did the GI50 turn out when `C[n+]1ccccc1/C=C/c1ccc(-c2ccc(Br)cc2)o1` was run?
The GI50 was 1000 nM.

With `C[n+]1ccccc1/C=C/c1ccc(Br)o1` as the compound, how does the GI50 read?
Its GI50 is 7940 nM.

Which GI50 does the source give for `C[n+]1c(/C=C/c2ccc(-c3cccc(Cl)c3)o2)ccc2ccccc21` here?
Its GI50 is 57.5 nM.

Which GI50 does the source give for `C[n+]1ccccc1/C=C/c1ccc(-c2cc(Cl)ccc2Cl)o1` here?
Its GI50 is 38 nM.

For `C[n+]1ccccc1/C=C/c1ccc(-c2ccc(Cl)cc2)o1`, which GI50 is on record?
Its GI50 is 219 nM.

`C[n+]1ccccc1/C=C/c1ccc(-c2cc(C(F)(F)F)ccc2Cl)o1` was tested. Which GI50 did it give?
Its GI50 is 331 nM.

For `Cc1ccc(/C=C/c2n(C)cc[n+]2C)o1`, which GI50 is on record?
Its GI50 is 33100 nM.

For `Cn1cc[n+](C)c1/C=C/c1ccco1`, which GI50 is on record?
Its GI50 is 100000 nM.

For `C[n+]1c(/C=C/c2ccc(-c3ccc(Cl)cc3)o2)ccc2ccccc21`, which GI50 is on record?
The GI50 was 126 nM.

For `Cn1cc[n+](C)c1/C=C/c1ccc(-c2ccccc2Cl)o1`, which GI50 is on record?
The GI50 was 1380 nM.

With `C[n+]1ccccc1/C=C/c1ccco1` as the compound, how does the GI50 read?
The GI50 was 70800 nM.

`C[n+]1ccccc1/C=C/c1ccc(-c2ccc(Cl)c(Cl)c2)o1` was tested. Which GI50 did it give?
The GI50 was 380 nM.

With `COc1ccc(-c2ccc(/C=C/c3cccc[n+]3C)o2)cc1Cl` as the compound, how does the GI50 read?
The GI50 was 66.1 nM.

For `COc1ccc(-c2ccc(/C=C/c3n(C)cc[n+]3C)o2)cc1Cl`, which GI50 is on record?
The GI50 was 224 nM.

`Cn1cc[n+](C)c1/C=C/c1ccc(-c2cc(Cl)ccc2Cl)o1` was tested. Which GI50 did it give?
The GI50 was 191 nM.
